Results pooled from the literature.
MTNR1A: Melatonin receptor type 1A (MTNR1A, Homo sapiens, UniProt P48039)
Glucagon receptor: Glucagon receptor (Mus musculus, UniProt Q61606)

Compound	target	observed	mode	technique	EC50
COc1ccc2[nH]cc(CCNC(C)=O)c2c1I	MTNR1A	cAMP	agonist	TR-FRET	229 nM
COc1cccc(CN2CCOc3ccc(OC)cc32)c1	MTNR1A	cAMP	agonist	luciferase	6.11 nM
Cc1cccnc1C(=O)Nc1ccc(N2C(=O)c3cccc(Cl)c3C2=O)c(Cl)c1	Metabotropic glutamate receptor 1 (Grm1, Rattus norvegicus, UniProt P23385)	calcium signal	positive allosteric modulator		367 nM
Clc1sccc1CNc1cccc(-c2nnc[nH]2)c1	MTNR1A	cAMP	agonist	luciferase	9300 nM
C#CCOCCOCCOCCOc1ccc2c3c1C1CCCC1N3CCNC2 (racemic)	5-hydroxytryptamine receptor 2C (HTR2C, Homo sapiens, UniProt P28335)	calcium signal	agonist	fluorescence	647 nM
CC[C@H](C)[C@H](NC(=O)[C@H](CO)NC(=O)[C@H](Cc1ccc(O)cc1)NC(=O)[C@H](CC(=O)O)NC(=O)[C@H](CO)NC(=O)[C@@H](NC(=O)[C@H](Cc1ccccc1)NC(=O)[C@@H](NC(=O)CNC(=O)[C@H](CCC(=O)O)NC(=O)[C@H](C)NC(=O)[C@@H](N)Cc1ccc(O)cc1)[C@@H](C)O)[C@@H](C)CC)C(=O)N[C@@H](C)C(=O)N[C@@H](CCSC)C(=O)N[C@@H](CC(=O)O)C(=O)N[C@@H](CCCCN)C(=O)N[C@H](C(=O)N[C@@H](CCCNC(=N)N)C(=O)N[C@@H](CCC(N)=O)C(=O)N[C@@H](CCC(N)=O)C(=O)N[C@@H](CC(=O)O)C(=O)N[C@@H](Cc1ccccc1)C(=O)N[C@H](C(=O)N[C@@H](CC(N)=O)C(=O)N[C@@H](Cc1c[nH]c2ccccc12)C(=O)N[C@@H](CC(C)C)C(=O)N[C@@H](CC(C)C)C(=O)N[C@@H](C)C(=O)N[C@@H](CCC(N)=O)C(=O)N[C@@H](CCCNC(=N)N)C(=O)NCC(=O)N[C@@H](CCCCN)C(=O)N[C@@H](CCCCN)C(=O)N[C@@H](CO)C(=O)N[C@@H](CC(=O)O)C(=O)N[C@@H](Cc1c[nH]c2ccccc12)C(=O)N[C@@H](CCCCN)C(=O)N[C@@H](Cc1c[nH]cn1)C(=O)N[C@@H](CC(N)=O)C(=O)N[C@H](C(=O)N[C@H](C(=O)N[C@@H](CCC(N)=O)C(=O)O)[C@@H](C)O)[C@@H](C)CC)C(C)C)[C@@H](C)CC	Glucagon receptor	reporter gene	agonist	luciferase	> 1000 nM
COCC(CNC(C)=O)c1cccc2ccc(OC)cc12 (stereo not drawn)	MTNR1A	cAMP	agonist	TR-FRET	21.4 nM
CC[C@H](C)[C@H](NC(=O)[C@H](Cc1ccccc1)NC(=O)[C@H](CCC(=O)O)NC(=O)[C@H](CCCCN)NC(=O)[C@H](C)NC(=O)[C@H](C)NC(=O)[C@H](CCC(N)=O)NC(=O)CNC(=O)[C@H](CCC(=O)O)NC(=O)[C@H](CC(C)C)NC(=O)[C@H](Cc1ccc(O)cc1)NC(=O)[C@H](CO)NC(=O)[C@H](CO)NC(=O)[C@@H](NC(=O)[C@H](CC(=O)O)NC(=O)[C@H](CO)NC(=O)[C@@H](NC(=O)[C@H](Cc1ccccc1)NC(=O)[C@@H](NC(=O)CNC(=O)[C@H](CCC(=O)O)NC(=O)[C@H](C)NC(=O)[C@@H](N)Cc1c[nH]cn1)[C@@H](C)O)[C@@H](C)O)C(C)C)C(=O)N[C@@H](C)C(=O)N[C@@H](Cc1c[nH]c2ccccc12)C(=O)N[C@@H](CC(C)C)C(=O)N[C@H](C(=O)N[C@@H](CCCCN)C(=O)NCC(=O)N[C@@H](CCCN=C(N)N)C(=O)NCC(=O)O)C(C)C	Glucagon receptor	reporter gene	agonist	luciferase	> 1000 nM
COc1ccc(CSc2nnc(C3CC3)[nH]2)cc1	MTNR1A	cAMP	agonist	luciferase	2.96 nM
